From ChEMBL document CHEMBL1806443, “Novel imidazo[4,5-b]pyridine and triaza-benzo[c]fluorene derivatives: synthesis, antiproliferative activity and DNA binding studies” (Eur J Med Chem, 2011)
The source made the active and inactive calls. No cut-off for these calls is given here.

Assays:
WI-38 [1] = assay: Cytostatic activity against human WI38 cells at 1 to 10 uM after 72 hrs by MTT assay; format: ADME, cell-based; conditions: wi-38, 72 h
Outline: (§1)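 Monolayers in DMEM with 10% FBS, 2 mM L-glutamine, penicillin and streptomycin (37 °C, 5% CO2) were seeded at 3000–6000 cells/well on day 0. Five 10-fold dilutions (0.01–100 µM) were added, followed by 72-h incubation and MTT read-out. Absorbances were converted to percentage growth by the NIH formulae. Each point was run in quadruplicate in three experiments; ANOVA with Tukey test.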

SW-620 [2] = assay: Antiproliferative activity against human SW620 cells after 72 hrs by MTT assay; format: functional, cell-based
Outline: (§2)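 Monolayer cells in DMEM with 10% FBS, 2 mM L-glutamine, penicillin and streptomycin at 37 °C, 5% CO2. Seeded at 3000-6000 cells/well by doubling time on day 0. Five 10-fold dilutions (0.01–100 µM) were added and incubated 72 h. MTT read-out, converted to percentage growth. IC50 by linear regression between bracketing concentrations. Quadruplicate points, three independent experiments, ANOVA/Tukey p<0.05.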

MCF7 [3] = assay: Cytostatic activity against human MCF7 cells at 1 to 10 uM after 72 hrs by MTT assay; format: functional, cell-based; outline: as §1
HeLa [4] = assay: Antiproliferative activity against human HeLa cells after 72 hrs by MTT assay; format: functional, cell-based; outline: as §2
SK-BR-3 [5] = assay: Cytostatic activity against human SKBR3 cells at 1 to 10 uM after 72 hrs by MTT assay; format: functional, cell-based; outline: as §1
WI-38 [6] = assay: Antiproliferative activity against human WI38 cells after 72 hrs by MTT assay; format: cell-based; outline: as §2
MIA PaCa-2 [7] = assay: Antiproliferative activity against human MIAPaCa2 cells after 72 hrs by MTT assay; format: functional, cell-based; outline: as §2
HeLa [8] = assay: Cytostatic activity against human HeLa cells at 1 to 10 uM after 72 hrs by MTT assay; format: functional, cell-based; outline: as §1
HEp-2 [9] = assay: Antiproliferative activity against human Hep2 cells after 72 hrs by MTT assay; format: functional, cell-based; outline: as §2
HEp-2 [10] = assay: Cytostatic activity against human Hep2 cells at 1 to 10 uM after 72 hrs by MTT assay; format: functional, cell-based; outline: as §1
MCF7 [11] = assay: Antiproliferative activity against human MCF7 cells after 72 hrs by MTT assay; format: functional, cell-based; outline: as §2
MIA PaCa-2 [12] = assay: Cytostatic activity against human MIAPaCa2 cells at 1 to 10 uM after 72 hrs by MTT assay; format: functional, cell-based; outline: as §1
SW-620 [13] = assay: Cytostatic activity against human SW620 cells at 1 to 10 uM after 72 hrs by MTT assay; format: functional, cell-based; outline: as §1
SK-BR-3 [14] = assay: Antiproliferative activity against human SKBR3 cells after 72 hrs by MTT assay; format: functional, cell-based; outline: as §2
SW-620 [15] = assay: Antiproliferative activity against human SW620 cells at 0.1 to 10 uM after 72 hrs by MTT assay; format: functional, cell-based; outline: as §2
HeLa [16] = assay: Antiproliferative activity against human HeLa cells at 0.1 to 10 uM after 72 hrs by MTT assay; format: functional, cell-based; outline: as §2
MCF7 [17] = assay: Antiproliferative activity against human MCF7 cells at 0.1 to 10 uM after 72 hrs by MTT assay; format: functional, cell-based; outline: as §2
WI-38 [18] = assay: Antiproliferative activity against human WI38 cells at 0.1 to 10 uM after 72 hrs by MTT assay; format: cell-based; conditions: wi-38, 72 h; outline: as §2
HEp-2 [19] = assay: Antiproliferative activity against human Hep2 cells at 0.1 to 10 uM after 72 hrs by MTT assay; format: functional, cell-based; outline: as §2
SK-BR-3 [20] = assay: Antiproliferative activity against human SKBR3 cells at 0.1 to 10 uM after 72 hrs by MTT assay; format: functional, cell-based; outline: as §2
MIA PaCa-2 [21] = assay: Antiproliferative activity against human MIAPaCa2 cells at 0.1 to 10 uM after 72 hrs by MTT assay; format: functional, cell-based; outline: as §2

SMILES	Activity (WI-38 [1])	IC50 (SW-620 [2]; Homo sapiens, SW-620, 72 h) [µM]	Activity (MCF7 [3])	IC50 (HeLa [4]; Homo sapiens, HeLa, 72 h) [µM]	Activity (SK-BR-3 [5])	IC50 (WI-38 [6]; Homo sapiens, WI-38, 72 h) [µM]	IC50 (MIA PaCa-2 [7]; Homo sapiens, MIA PaCa-2, 72 h) [µM]	Activity (HeLa [8])	IC50 (HEp-2 [9]; Homo sapiens, HEp-2, 72 h) [µM]	Activity (HEp-2 [10])	IC50 (MCF7 [11]; Homo sapiens, MCF7, 72 h) [µM]	Activity (MIA PaCa-2 [12])	Activity (SW-620 [13])	IC50 (SK-BR-3 [14]; Homo sapiens, SK-BR-3, 72 h) [µM]	also measured
C(=C\c1nc2ncccc2[nH]1)/c1ccccc1	Toxic	4.64	Active	2.22	Active	3.87	4.39	Active	3.89	Active	7.57	Active	Active	2.06	
Clc1cccnc1/C=C/c1nc2ncccc2[nH]1		> 100		> 100		> 100	> 100		> 100		> 100			53.1	
O=c1[nH]cc(F)c(=O)[nH]1 [FLUOROURACIL]		3.38		10.3		18.5	11.5		> 100		42			38.2	
N#Cc1ccc2ccc3nc4ncccc4n3c2c1		> 100		39.5		51.5	> 100		47.3		> 100			67.7	
Nc1ccc2c(ccc3nc4ncc(Br)cc4n32)c1 [listing 1 of 3 here]			Active		Active			Active		Active		Active	Active		
Clc1ccccc1/C=C/c1nc2ncccc2[nH]1	Toxic	50.9	Active	31.6	Active	> 100	59.1	Active	29.3	Active	25.6	Active	Active	5.79	
O=[N+]([O-])c1ccc2c(ccc3nc4ncccc4n32)c1		> 100		52.8		75.7	> 100		> 100		> 100			42.7	
N#Cc1ccc(/C=C/c2nc3ncccc3[nH]2)cc1		> 100		47.1		> 100	> 100		84.9		12.9			86.6	
c1ccc2c(c1)ccc1nc3ncccc3n12 [7,8,11b-triazabenzo[c]fluorene]		78.3		14.3		47.4	80.5		52.3		75.5			83.5	
C[n+]1cccc2c1nc1ccc3cc([N+](=O)[O-])ccc3n12		26.7		11.4		> 100	> 100		31.5		> 100			33.6	
Nc1ccc2c(ccc3nc4ncccc4n32)c1															IC50 (SW-620 [2]; sw-620): 25.9 µM; IC50 (HeLa [4]; hela): 27.2 µM; IC50 (MIA PaCa-2 [7]; mia paca-2): 43.4 µM; IC50 (HEp-2 [9]; hep-2): 26.7 µM; IC50 (MCF7 [11]; mcf7): 56 µM; IC50 (SK-BR-3 [14]; sk-br-3): 3.64 µM
Brc1cnc2nc3ccc4ccc(C5=NCCN5)cc4n3c2c1.Cl	Toxic	3.67	Active	1.1	Active	3.71	4.74	Active	4.01	Active	8.43	Active	Active	5.52	Activity (SW-620 [15]): Active; Activity (HeLa [16]): Active; Activity (MCF7 [17]): Active; Activity (WI-38 [18]): Toxic; Activity (HEp-2 [19]): Active; Activity (SK-BR-3 [20]): Active; Activity (MIA PaCa-2 [21]): Active
Nc1ccc2c(ccc3nc4ncc(Br)cc4n32)c1 [listing 2 of 3 here]															IC50 (SW-620 [2]; sw-620): 40.7 µM; IC50 (HeLa [4]; hela): 37.7 µM; IC50 (WI-38 [6]; wi-38): 85.1 µM; IC50 (MIA PaCa-2 [7]; mia paca-2): 40.3 µM; IC50 (HEp-2 [9]; hep-2): 21.6 µM; IC50 (MCF7 [11]; mcf7): 67.3 µM; IC50 (SK-BR-3 [14]; sk-br-3): 7.56 µM
c1cnc2ccc3nc4ncccc4n3c2c1		> 100		> 100		> 100	> 100		> 100		> 100			> 100	
O=[N+]([O-])c1ccc(Cl)c(/C=C/c2nc3ncccc3[nH]2)c1		52		45.1		61.6	38.8		49.4		53.6			1.8	
O=[N+]([O-])c1ccc2c(ccc3nc4ncc(Br)cc4n32)c1		61.2		13.4		> 100	63.5		31.1		> 100			8.11	
O=[N+]([O-])c1ccc(Cl)c(/C=C/c2nc3ncc(Br)cc3[nH]2)c1	Toxic	7.99	Active	3.68	Active	6.48	30.6	Active	0.91	Active	8.81	Active	Active	59.9	
Nc1ccc2c(ccc3nc4ncc(Br)cc4n32)c1 [listing 3 of 3 here]	Toxic	38.6		30.9		85.4	33		14.1		61.7			7.76	
N#Cc1ccc(/C=C/c2nc3ncc(Br)cc3[nH]2)cc1	Toxic	7.11	Active	2.88	Active	6.76	8.17	Active	5.69	Active	7.82	Active	Active	4.31	
